Legend:
Swiss mice = assay: Acute murine toxicity study; assay type: in vivo; conditions: 1-10-30 mg/kg/day for 10 days
ATX [1] = target: T1, ATX (Homo sapiens, UniProt Q13822); assay: Inhibition of LPA production from ADMAN-LPC by ATX; assay type: biochemical; conditions: compound 3 μM, 0.5 μM ADMAN-LPC, 100 nM ATX
In short: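 ADMAN-LPC (0.5 µM final) was incubated with 100 nM ATX, with or without 3 µM test compound, at 37 °C for 4 h. Lipids were extracted and separated by silica TLC in CHCl3/MeOH/NH4OH (60:35:8). Fluorescent LPC and LPA bands were visualized under a UV imager.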

[2] = Pharmacokinetics after i.v. bolus; assay type: in vivo, Sprague-Dawley rats; conditions: rat
In short: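 Male Sprague–Dawley rats (250–275 g) fitted with jugular and femoral catheters received a single 5.8 mg/kg i.v. femoral bolus; drug was dissolved in propylene glycol and diluted in rat plasma. Jugular blood was drawn from 5 to 1440 min into lithium heparin. Plasma was butanol-extracted at pH 4.0 with internal standard and quantified by LC-MS/MS on a C8 column. Non-compartmental analysis gave AUC (trapezoidal), CL=dose/AUC, MRT=AUMC/AUC and Vdss=CL×MRT.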

plasma LPA = assay: Plasma LPA levels after i.v. bolus; assay type: in vivo, Sprague-Dawley rats; conditions: rat, i.v. 5.8 mg/kg, first rapid decrease
[3] = target: recombinant, purified human ATX (Homo sapiens, UniProt Q13822); assay: ATX IC50 and mechanism of inhibition; assay type: biochemical
In short: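 Recombinant purified human ATX with FS3 (1 µM final) in Tris 50 mM, NaCl 140 mM, KCl 5 mM, CaCl2 1 mM, MgCl2 1 mM, pH 8.0, plus 15 µM fatty-acid-free BSA. IC50 came from full dose-responses. For mechanism, FS3 was varied 0.3–20 µM at three inhibitor levels including zero.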

MM1 hepatoma cells = assay: MM1 cell invasion of HUVEC monolayers; assay type: cell-based, rat
In short: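 HUVECs (passage 7, 1.3×10^5/well) were grown on 0.2% gelatin for two days to confluence. Rat MM1 hepatoma cells, calcein AM-labelled (2 µg/mL, 2 h), were seeded at 5×10^4/well. Invasion ran 24 h in MCDB-131 with 1% serum, with or without 1.5 µM LPC (BSA-complexed, 30 µM BSA final). After five PBS rinses and formalin fixation, flattened cells beneath the monolayer were counted in ≥5 fields at 100×.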

ATX [4] = target: T1, ATX; assay: Inhibition of pNP-TMP hydrolysis by ATX; assay type: biochemical; conditions: compound 10 μM, 5 mM pNP-TMP, 4 nM ATX; compared with LPA 18:1 10 μM
In short: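 Reactions held 4 nM ATX and 5 mM pNP-TMP, with vehicle or 10 µM test compound, in Tris 50 mM/NaCl 140 mM/KCl 5 mM/CaCl2 1 mM/MgCl2 1 mM, pH 8.0. They ran at 37 °C with absorbance monitored at 405 nm.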

NPP7 = target: T2, NPP7 (Homo sapiens, UniProt Q6UWV6); assay: NPP7 inhibition assay; assay type: biochemical; conditions: read-out: NPP7 Activity, % control (10μM)
T2 sequence (Q6UWV6 22-458): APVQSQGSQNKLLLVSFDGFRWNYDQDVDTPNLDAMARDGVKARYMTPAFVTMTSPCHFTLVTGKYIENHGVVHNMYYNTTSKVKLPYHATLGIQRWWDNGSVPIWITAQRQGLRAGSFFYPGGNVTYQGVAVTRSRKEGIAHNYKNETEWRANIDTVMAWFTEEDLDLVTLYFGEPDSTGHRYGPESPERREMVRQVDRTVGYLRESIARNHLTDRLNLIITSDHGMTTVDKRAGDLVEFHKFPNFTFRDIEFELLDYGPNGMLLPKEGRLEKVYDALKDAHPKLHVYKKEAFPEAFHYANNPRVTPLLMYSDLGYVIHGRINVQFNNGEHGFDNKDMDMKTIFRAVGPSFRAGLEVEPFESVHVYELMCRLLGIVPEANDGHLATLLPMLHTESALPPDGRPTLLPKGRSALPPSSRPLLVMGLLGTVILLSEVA
In short: (§1)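 Recombinant purified NPP6 or NPP7 (8.3 nM final) was incubated with pNPPC (10 µM) and a single 10 µM compound concentration. Liberated p-nitrophenol was read at 405 nm for up to 1 h, within the linear range. Activity was normalized to vehicle control.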

NPP6 = target: T3, NPP6 (Homo sapiens, UniProt Q6UWR7); assay: NPP6 inhibition assay; assay type: biochemical; conditions: read-out: NPP6 Activity, % control (10μM)
T3 sequence (Q6UWR7 23-440): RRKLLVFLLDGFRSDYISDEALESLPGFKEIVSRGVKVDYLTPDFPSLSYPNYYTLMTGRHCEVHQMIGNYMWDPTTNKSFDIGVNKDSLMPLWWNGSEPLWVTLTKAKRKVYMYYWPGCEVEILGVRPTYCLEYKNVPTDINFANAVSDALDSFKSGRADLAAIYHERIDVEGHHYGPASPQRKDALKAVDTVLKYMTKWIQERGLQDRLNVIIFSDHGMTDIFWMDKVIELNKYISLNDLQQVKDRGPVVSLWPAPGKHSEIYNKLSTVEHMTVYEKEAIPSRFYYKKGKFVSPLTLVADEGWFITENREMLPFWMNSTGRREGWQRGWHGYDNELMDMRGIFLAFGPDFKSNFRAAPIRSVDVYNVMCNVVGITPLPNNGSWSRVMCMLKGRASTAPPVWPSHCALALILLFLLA
In short: as §1

[5] = male, Sprague-Dawley, plasma, iv, 5.8 mg/kg

Q: With `CCCCCCCCCCCCCCCc1ccc(CP(=O)(O)O)cc1` [Compound 22, 4-pentadecylbenzylphosphonic acid] as the compound, how does the death (Swiss mice) read?
A: No death was detected in any of the groups

Q: And the “non-observable adverse effect level” value (Swiss mice; i.p.)?
A: > 10 mg/kg

Q: What about the “inhibition of hydrolysis of ADMAN-LPC (LPA production)” value (ATX [1]) of the same compound?
A: inhibited

Q: What about the MRT [2, 5] of the same compound?
A: 7.6 h

Q: What about the clearance [2, 5] of the same compound?
A: 8.6 ± 0.5 mL/min/kg

Q: What about the half-life ([2]; male, Sprague-Dawley, plasma, iv, 5.8 mg/kg, terminal half-life, i.v. 5.8 mg/kg) of the same compound?
A: 600 min

Q: What about the “mean plasma residence time” value ([2]; i.v. 5.8 mg/kg) of the same compound?
A: 7.6 ± 0.5 h

Q: And the “time of nadir of plasma LPA levels” value (plasma LPA)?
A: 60 min

Q: What about the “ATX Mechanism of Inhibition” value ([3]; FS-3 substrate 0.3-20 μM, inhibitor 0, 0.5x, 2x IC50) of the same compound?
A: Mixed

Q: What about the “ATX Ki′” value ([3]; affinity for enzyme substrate complex, FS-3) of the same compound?
A: 0.28 µM

Q: What about the “basal rate of invasion of HUVEC monolayer” value (MM1 hepatoma cells; compounds alone, without LPC) of the same compound?
A: did not reduce

Q: And the “LPC-dependent invasion of the HUVEC monolayer” value (MM1 hepatoma cells; with 1.5 μM LPC, 24 h)?
A: dose-dependently inhibited

Q: What about the “inhibition of hydrolysis of pNP-TMP” value (ATX [4]) of the same compound?
A: inhibit the hydrolysis

Q: With `CCCCCCCCCCCCCC(=O)Nc1ccc(CP(=O)(O)O)cc1` [Compound S32826, 4-tetradecanoylaminobenzyl phosphonic acid] as the compound, how does the remaining activity at 10 µM (NPP7) read?
A: 101%

Q: What about the remaining activity at 10 µM (NPP6) of the same compound?
A: 102%

From PMC3517046 (ChemMedChem, 2011)
